Results as given in paper PMC9773939 (ACS Omega, 2022).
Like-named read-outs stand apart in the source and are kept apart here.

Experiments:
[1] = tested on: promastigotes of L. braziliensis; experiment: In vitro growth inhibition of L. braziliensis promastigotes; type: cell-based, Leishmania (V) braziliensis (MHOM/BR/75/M2903); details: for IC50: read-out: promastigote, IC50 L. braziliensis; for inhibition at 25 µM: read-out: promastigote, PGI (percentage growth inhibition) L. braziliensis
[2] = tested on: promastigotes of L. infantum; experiment: In vitro growth inhibition of L. infantum promastigotes; type: cell-based, Leishmania infantum (MHOM MA67I7MAP263); details: for IC50: read-out: promastigote, IC50 L. infantum
Method in brief: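 L. infantum MHOM MA67I7MAP263 promastigotes at 2 × 10^6 parasites/mL were exposed to 0.5–25 μM test compound for 72 h at 25 °C. Dilutions came from a 3000 μM DMSO stock, with final DMSO ≤1%. MTT (0.4 mg/mL) was added for 4 h at 37 °C, formazan was dissolved in DMSO and read at 570 nm. Inhibition was calculated against untreated controls. At least three experiments, mean ± SD.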

[3] = tested on: epimastigotes of T. cruzi; experiment: In vitro anti-T. cruzi evaluation on epimastigotes; type: cell-based, T. cruzi (CL Brener clone); details: for S.I.T.cruzi (selectivity index), column epimastigote, IC50 (μM) T. cruzi (S.I.T.cruzi): CC50 (J774.1A) / IC50 of epimastigotes (T. cruzi); for IC50 / inhibition at 25 µM: Trypanosoma cruzi; for IC50: 120 h, read-out: epimastigote, IC50 T. cruzi; for inhibition at 25 µM: read-out: epimastigote, PGI (percentage growth inhibition) T. cruzi, determined at 25 μM
Method in brief: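 Turbidity (A595) was read at day 0 and day 5. PGI was calculated relative to untreated controls, with single-point PGI at 25 μM. IC50 is the concentration […]. At least three experiments.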

[4] = Cytotoxicity on primary peritoneal macrophages; type: cell-based, mouse; details: mouse, primary peritoneal macrophages, peritoneal macrophage, CC50, 48 h, MTT
Method in brief: (§1)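 Peritoneal or J774.1A macrophages were grown in DMEM with 10% heat-inactivated FBS, L-glutamine and penicillin/streptomycin. Cells were seeded at 5 × 10^4 cells/well for 24 h at 37 °C, 5% CO2, then given test compound at 10–100 μM (from 25,000 μM DMSO stock) for 48 h. MTT (0.4 mg/mL, 4 h, 37 °C) was dissolved in DMSO and read at 570 nm. Cytotoxicity was expressed relative to negative controls. At least three experiments.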

[5] = tested on: amastigotes of L. braziliensis; experiment: Ex vivo antiamastigote activity of L. braziliensis; type: cell-based, L. braziliensis (MHOM/BZ/82/M2903); details: for IC50: Leishmania braziliensis, 48 h, read-out: amastigote, IC50 L. braziliensis; for S.I.Leishmania (selectivity index): CC50 (peritoneal macrophage) / IC50 (amastigotes of L. braziliensis)
Method in brief: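 L. braziliensis MHOM/BZ/82/M2903 amastigotes were taken from footpad lesions of infected BALB/c mice. Macrophages were removed by brief centrifugation (3000 rpm, 2–3 min). Amastigotes were kept at 37 °C, pH 5.5, in supplemented M199 with 10% FCS. At 2 × 10^6/mL they were exposed to 1.0–50.0 μM test compound (controls 1% DMSO). At 48 h parasites were counted in a Neubauer chamber against untreated controls. S.I. = peritoneal macrophage CC50 / amastigote IC50.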

[6] = Solubility, qualitative remarks; type: physicochemical; details: qualitative remark
[7] = tested on: peritoneal macrophages; experiment: Cytotoxicity on primary peritoneal macrophages; type: cell-based, mouse; details: read-out: peritoneal macrophage, CC50; 48 h, MTT
Method in brief: as §1

[8] = Cytotoxicity on J774.1A macrophages; type: cell-based; details: mouse, J774.1A macrophages, J774.1A macrophage, CC50, 48 h, MTT
Method in brief: as §1

[9] = tested on: epimastigotes of T. cruzi; experiment: Antifolate activity: IC50 on T. cruzi epimastigotes with and without folic acid; type: cell-based; details: presence vs absence of D,L-folic acid
Method in brief: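 T. cruzi epimastigotes were treated with test compound with or without D,L-folic acid, following the epimastigote turbidimetric viability protocol (120 h, 25 °C, A595). IC50 was determined in each condition and compared.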

[10] = tested on: promastigotes of L. infantum; experiment: Effect of metal cations on IC50 on L. infantum promastigotes; type: cell-based; details: Leishmania parasites, metal cation at 1 μM
Method in brief: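 L. infantum promastigotes were treated with test compound alone or with a metal cation (Fe3+, Cu2+ or Zn2+) at 1 μM, following the promastigote MTT viability protocol. IC50 was determined with and without the cation and compared.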

[11] = tested on: J774.1A macrophages; experiment: Cytotoxicity on J774.1A macrophages; type: cell-based; details: read-out: J774.1A macrophage, CC50; 48 h, MTT
Method in brief: as §1

In the case of `NNc1nc(-c2ccc(F)cc2)nc2ccccc12` [3b, (Z)-1-(2-(4-fluorophenyl)quinazolin-4(3H)-ylidene)hydrazine], the IC50 ([1]; Leishmania braziliensis) is reported as 3.85 ± 0.17 µM, the IC50 ([2]; Leishmania infantum, 72 h) is reported as 5.01 ± 0.31 µM and the “S.I.T.cruzi (selectivity index), column epimastigote, IC50 (μM) T. cruzi (S.I.T.cruzi)” value (shortened to “S.I.T.cruzi (selectivity index)”) [3] is reported as >6.7. For the same compound, the IC50 [3] was 17.9 ± 1.21 µM, the CC50 at 48 h [4] was > 100 µM and the IC50 [5] was 7.41 ± 0.39 µM. The solubility in culture [6] was “appreciable solubility”.
With `CNC[C@H](O)[C@@H](O)[C@H](O)[C@H](O)CO.[O]=[Sb](=[O])[OH]` [glucantime, reference compound] the IC50 ([1]; promastigotes) was 32 ± 1.78 µM, the CC50 [7] was 138 ± 10.1 µM and the “S.I.Leishmania (selectivity index)” value [5] was 11.3.
For `Cc1ccc(-c2nc3ccccc3/c(=N/N)[nH]2)cc1` [3e, (Z)-1-(2-(4-Methylphenyl)quinazolin-4(3H)-ylidene)hydrazine], the IC50 ([1]; Leishmania braziliensis) was 10.1 ± 0.48 µM, the IC50 ([2]; Leishmania infantum, 72 h) was 1.2 ± 0.08 µM and the “S.I.T.cruzi (selectivity index)” value [3] was 6.4. For the same compound, the IC50 [3] was 18 ± 1.11 µM, the CC50 at 48 h [4] was 84.8 ± 3.67 µM and the CC50 at 48 h [8] was 115 ± 5.43 µM. For the same compound, the “S.I.Leishmania (selectivity index)” value [5] was 6.1, the IC50 [5] was 14 ± 0.89 µM and the “change of IC50 on addition of folic acid (FA)” value [9] was “Increasing IC50 values by about twofold”. For the same compound, the “change of IC50 in the presence of Cu2+” value [10] was “increase in IC50 values”.
In the case of `COc1ccccc1-c1nc2ccccc2/c(=N/N)[nH]1` [3i, (Z)-1-(2-(2-Methoxyphenyl)quinazolin-4(3H)-ylidene)hydrazine], the IC50 ([1]; Leishmania braziliensis) is reported as > 25 µM, the inhibition at 25 µM ([1]; Leishmania braziliensis) is reported as 49.2% and the “promastigote, IC50 L. braziliensis” value ([1]; promastigotes) is reported as “did not show activity”. For the same compound, the IC50 ([2]; Leishmania infantum, 72 h) was > 25 µM, the inhibition at 25 µM ([2]; Leishmania infantum, read-out: promastigote, PGI (percentage growth inhibition) L. infantum) was 28.3% and the “promastigote, IC50 L. infantum” value ([2]; promastigotes, 72 h, MTT) was “did not show activity”. The IC50 [3] was > 25 µM, the inhibition at 25 µM [3] was 11.9% and the solubility [6] was “poor solubilities”.
With `NNc1nc(-c2cccc(Cl)c2)nc2ccccc12` [3f, (Z)-1-(2-(3-chlorophenyl)quinazolin-4(3H)-ylidene)hydrazine] the IC50 ([1]; Leishmania braziliensis) was 5.63 ± 0.36 µM, the IC50 ([2]; Leishmania infantum, 72 h) was 4.55 ± 0.29 µM and the “S.I.T.cruzi (selectivity index)” value [3] was “no active”. The IC50 [3] was > 25 µM, the CC50 at 48 h [4] was > 100 µM and the CC50 [11] was > 120 µM. The IC50 [5] was 8.43 ± 0.51 µM and the solubility in culture [6] was “appreciable solubility”.
For `NNc1nc(-c2ccc(Br)cc2)nc2ccccc12` [3d, (Z)-1-(2-(4-bromophenyl)quinazolin-4(3H)-ylidene)hydrazine], the IC50 ([1]; Leishmania braziliensis) was 6.2 ± 0.38 µM, the IC50 ([2]; Leishmania infantum, 72 h) was 2.13 ± 0.12 µM and the “S.I.T.cruzi (selectivity index)” value [3] was 5.5. It also gave an IC50 [3] of 14.3 ± 0.87 µM, a CC50 [7] of 78 ± 3.89 µM and a CC50 [11] of 78.6 ± 3.99 µM. The “S.I.Leishmania (selectivity index)” value [5] was 6.2, the IC50 [5] was 12.7 ± 0.78 µM and the “change of IC50 on addition of folic acid (FA)” value [9] was “Increasing IC50 values by about twofold”.
With `N/N=c1\[nH]c(-c2cccc(Br)c2)nc2ccccc12` [3g, (Z)-1-(2-(3-bromophenyl)quinazolin-4(3H)-ylidene)hydrazine] the IC50 ([1]; Leishmania braziliensis) was > 25 µM, the inhibition at 25 µM ([1]; Leishmania braziliensis) was 27.3% and the IC50 ([2]; Leishmania infantum, 72 h) was 21.1 ± 1.21 µM. The IC50 [3] was > 25 µM.
For `N/N=c1\[nH]c(-c2ccco2)nc2ccccc12` [3k], the IC50 ([1]; Leishmania braziliensis) was > 25 µM, the inhibition at 25 µM ([1]; Leishmania braziliensis) was 46.6% and the IC50 ([2]; Leishmania infantum, 72 h) was 14 ± 0.91 µM. For the same compound, the IC50 [3] was > 25 µM and the inhibition at 25 µM [3] was 8.56%.
